Measured values from ChEMBL document CHEMBL2010640, “Perturbing pro-survival proteins using quinoxaline derivatives: a structure-activity relationship study” (Bioorg Med Chem, 2012).
Active and inactive are the calls of the source. No cut-off for these calls is given here.

How the values were obtained:
HeLa [1] = experiment: Induction of apoptosis in human HeLa cells overexpressing Bad3SA at 10 uM after 12 hrs by Hoechst staining; format: functional, cell-based
Outline: (§1)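 Doxycycline-inducible HeLa lines (Dox-GFP, Dox-Noxa, Dox-Bad3SA) induced with doxycycline (1 μg/mL) for 3 h, then treated for a further 12 h; ABT-737 tested at 1 μM, other compound at 10 μM, DMSO vehicle. Cells fixed and Hoechst-stained; condensed nuclei counted to give percent cell death.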

HeLa [2] = experiment: Induction of apoptosis in human HeLa cells assessed as caspase activation at 1 to 10 uM by Hoechst staining; format: functional, cell-based
Outline: (§2)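 HeLa cells, 2000 cells/well, treated 6 h (ABT-737 1 μM; other compounds 10 μM, alone or combined); Caspase-Glo 3/7 reagent added, luminescence read after 1 h, RLU normalized to alamarBlue fluorescence. Separately, cell death across doses of the combination scored by Hoechst staining.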

HeLa [3] = experiment: Induction of apoptosis in human HeLa cells expressing Bcl-xL assessed as decrease in Mcl-1 level at 1 to 10 uM by Western blot analysis; format: functional, cell-based; conditions: TDE = time-dependent effect
Outline: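 HeLa cells exposed to 1, 5 or 10 μM for 12 h (dose response), and Bcl-xL-overexpressing HeLa cells exposed to 10 μM for 3, 6 or 12 h (time course); lysates resolved by SDS-PAGE and blotted for Mcl-1, Bcl-xL and Bcl-2, actin as loading control, DMSO vehicle.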

[4] = target: Bcl-2-like protein 1 (Homo sapiens) (UniProt Q07817); experiment: Induction of Bcl-xL-mediated apoptosis in doxycyclin-stimulated human HeLa cells overexpressing Noxa at 10 uM after 12 hrs by Hoechst staining; format: cell-based; outline: as §1
Bcl-2-like protein 1 (Homo sapiens), sequence (Q07817 whole entry): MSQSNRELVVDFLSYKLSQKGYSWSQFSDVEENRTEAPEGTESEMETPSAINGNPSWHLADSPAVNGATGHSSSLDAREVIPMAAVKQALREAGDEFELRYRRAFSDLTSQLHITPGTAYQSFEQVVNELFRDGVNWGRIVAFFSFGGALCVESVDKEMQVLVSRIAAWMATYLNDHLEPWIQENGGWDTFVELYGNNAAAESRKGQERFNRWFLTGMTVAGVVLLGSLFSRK

HeLa [5] = experiment: Induction of apoptosis in human HeLa cells assessed as decrease in Mcl-1 level after 12 hrs by Western blot analysis
[6] = target: Induced myeloid leukemia cell differentiation protein Mcl-1 (Homo sapiens) (UniProt Q07820); experiment: Induction of Mcl-1-mediated apoptosis in doxycyclin-stimulated human HeLa cells overexpressing Bad3SA at 10 uM after 12 hrs by Hoechst staining; format: cell-based; outline: as §1
Induced myeloid leukemia cell differentiation protein Mcl-1 (Homo sapiens), sequence (Q07820 whole entry): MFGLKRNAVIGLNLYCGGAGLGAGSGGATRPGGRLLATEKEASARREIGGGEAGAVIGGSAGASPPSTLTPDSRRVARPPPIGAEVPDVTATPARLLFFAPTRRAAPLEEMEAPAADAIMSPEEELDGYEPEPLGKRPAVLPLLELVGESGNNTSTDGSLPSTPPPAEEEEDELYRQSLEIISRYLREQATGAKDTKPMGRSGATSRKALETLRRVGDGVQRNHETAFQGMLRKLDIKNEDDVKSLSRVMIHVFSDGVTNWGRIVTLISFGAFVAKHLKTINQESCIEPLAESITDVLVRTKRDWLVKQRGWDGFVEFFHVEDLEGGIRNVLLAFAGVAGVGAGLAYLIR

[7] = target: Induced myeloid leukemia cell differentiation protein Mcl-1 (Homo sapiens) (UniProt Q07820); experiment: Induction of Mcl-1-mediated apoptosis in doxycyclin-stimulated human HeLa cells expressing GFP at 10 uM after 12 hrs by Hoechst staining; format: cell-based; outline: as §1
HeLa [8] = experiment: Induction of apoptosis in human HeLa cells assessed as decrease in XIAP expression at 10 uM by Western blot analysis; format: functional, cell-based
Outline: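 HeLa cells treated 24 h, media and trypsinized cells pooled, lysed in RIPA buffer (pH 8.0); SDS-PAGE and Western blot for XIAP, α-tubulin as loading control.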

HeLa [9] = experiment: Induction of apoptosis in human HeLa cells assessed as caspase activation at 1 uM by Hoechst staining; format: functional, cell-based; outline: as §2
[10] = target: Induced myeloid leukemia cell differentiation protein Mcl-1 (Homo sapiens) (UniProt Q07820); experiment: Inhibition of Mcl-1 in doxycyclin-stimulated human HeLa cells overexpressing Bad3SA assessed as increase in caspase3/7 activity at 50 uM after 6 hrs by luminescence analysis; format: cell-based
Outline: (§3)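 Dox-Bad3SA HeLa cells (Bad3SA expressed under doxycycline control) exposed to compound for 6 h, with doxycycline or without it. Caspase 3/7 activity read as Caspase-Glo luminescence 1 h after adding reagent. Raw luminescence was normalized to alamarBlue fluorescence to correct for cell number.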

[11] = target: Induced myeloid leukemia cell differentiation protein Mcl-1 (Homo sapiens) (UniProt Q07820); experiment: Inhibition of Mcl-1 in human HeLa cells overexpressing Bad3SA assessed as increase in caspase3/7 activity at 50 uM after 6 hrs by luminescence analysis; format: cell-based; outline: as §3

## O=C(Nc1ccc(Br)cc1)Nc1ccc2nc(-c3cccs3)c(-c3cccs3)nc2c1
HeLa [1]
  Activity: inactive

## O=C(Nc1ccc(Br)cc1)Nc1ccc2nc(-c3ccco3)c(-c3ccco3)nc2c1
HeLa [2]
  Activity: inactive
HeLa [1]
  Activity: Active
HeLa [3]
  Activity: tde
[4]
  Activity: inactive
HeLa [5]
  Activity: Dose-dependent effect
[6]
  Activity: Active
[7]
  Activity: inactive
HeLa [8]
  Activity: Active

## O=C(Nc1ccc2nc(-c3ccco3)c(-c3ccco3)nc2c1)Nc1ccccc1Br
HeLa [1]
  Activity: inactive

## CN(C)CC[C@H](CSc1ccccc1)Nc1ccc(S(=O)(=O)NC(=O)c2ccc(N3CCN(Cc4ccccc4-c4ccc(Cl)cc4)CC3)cc2)cc1[N+](=O)[O-]
HeLa [9]
  Activity: inactive

## O=C(Nc1cccc(Br)c1)Nc1ccc2nc(-c3ccco3)c(-c3ccco3)nc2c1
HeLa [1]
  Activity: Active

## O=C(Nc1ccccc1)Nc1ccc2nccnc2c1
HeLa [1]
  Activity: inactive

## O=C(Nc1ccc(Br)cc1)Nc1ccc2nc(-c3ccccc3)c(-c3ccccc3)nc2c1
HeLa [1]
  Activity: Active

## O=C(Nc1ccc(Br)cc1)Nc1ccc2nc(-c3ccccn3)c(-c3ccccn3)nc2c1
HeLa [1]
  Activity: inactive

## Cc1nc2ccc(NC(=O)Nc3ccc(Br)cc3)cc2nc1C
HeLa [2]
  Activity: inactive
HeLa [1]
  Activity: inactive

## CC[C@@]1(O)C(=O)OCc2c1cc1n(c2=O)Cc2cc3ccccc3nc2-1
[10]
  inhibition: Active
[11]
  inhibition: inactive
